Measurements from ChEMBL document CHEMBL4130485, “Inhibitors of Yellow Fever Virus replication based on 1,3,5-triphenyl-4,5-dihydropyrazole scaffold: Design, synthesis and antiviral evaluation” (Eur J Med Chem, 2017).

What was measured:
[1] = Cytotoxicity against golden hamster BHK21 cells assessed as decrease in cell viability after 72 hrs by MTT assay; type: cell-based, Mesocricetus auratus, BHK-21
In short: (§1)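 Uninfected MDBK (6×10^5 cells/mL, 10% horse serum) or BHK (1×10^6 cells/mL, 10% FBS) cells in MEM-Earle with serial compound dilutions at 37 °C, 5% CO2, run in parallel with the antiviral assays. Viability read by MTT after 72 h. CC50 by linear regression; mean of three determinations.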

[2] = tested on: Yellow fever virus; assay: Antiviral activity against Yellow fever virus 17D vaccine (Stamaril Pasteur J07B01) infected in golden hamster BHK21 cells assessed as protection against virus-induced cytopathic effect after 3 to 4 days by MTT assay; type: functional, organism-based; conditions: BHK-21
In short: (§2)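 BHK-21 cells (MDBK for BVDV) seeded at 5×10^4 (BHK) or 3×10^4 (MDBK) cells/well and grown overnight to confluence. Infected at m.o.i. 0.01 in maintenance MEM-Earle with 0.5% inactivated FBS. Serial compound dilutions added 2 h later (final 100, 20, 4, 0.8 µM; DMSO ≤0.1%). Viability read by MTT after 3–4 days at 37 °C. EC50 obtained by linear regression against untreated controls; mean of three determinations.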

[3] = Selectivity index, ratio of CC50 for golden hamster BHK21 cells to EC50 for Yellow fever virus 17D; type: toxicity; conditions: read-out: Ratio CC50/EC50
In short: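 Selectivity index calculated as BHK-21 CC50 divided by YFV EC50, both from MTT assays.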

[4] = tested on: dengue virus type 2; assay: Antiviral activity against Dengue virus type 2 clinical isolate infected in golden hamster BHK21 cells assessed as protection against virus-induced cytopathic effect after 3 to 4 days by MTT assay; type: functional, organism-based; conditions: BHK-21; in short: as §2
[5] = tested on: West Nile virus; assay: Antiviral activity against West Nile virus clinical isolate infected in golden hamster BHK21 cells assessed as protection against virus-induced cytopathic effect after 3 to 4 days by MTT assay; type: functional, organism-based; conditions: BHK-21; in short: as §2
[6] = Cytotoxicity against bovine MDBK cells assessed as decrease in cell viability after 72 hrs by MTT assay; type: cell-based, Bos taurus; conditions: cattle; in short: as §1
[7] = tested on: Bovine viral diarrhea virus 1; assay: Antiviral activity against Bovine viral diarrhea virus NADL ATCC VR 534 infected in bovine MDBK cells assessed as protection against virus-induced cytopathic effect after 3 to 4 days by MTT assay; type: functional, organism-based, Bovine viral diarrhea virus 1-NADL; conditions: Bovine viral diarrhea virus isolates and strains, ATCC VR 534, MDBK; in short: as §2
[8] = Cytotoxicity against human MT4 cells assessed as decrease in cell viability after 96 hrs by MTT assay; type: cell-based
In short: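 Exponentially growing MT-4 cells seeded at 1×10^5 cells/mL in RPMI-1640 with 10% FBS and incubated with serial compound dilutions at 37 °C, 5% CO2. Viability read by MTT after 96 h. CC50 by linear regression versus untreated controls.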

[9] = tested on: Human immunodeficiency virus 1; assay: Antiviral activity against HIV1 3B infected in human MT4 cells assessed as protection against virus-induced cytopathic effect after 4 days by MTT assay; type: functional, organism-based; conditions: Human immunodeficiency virus 1, 3B, MT4, 96 h
In short: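 MT-4 cells (1×10^4/well) in RPMI with serial compound dilutions, infected with 100 CCID50 HIV-1 (m.o.i. 0.01). Viability read by MTT after 4 days at 37 °C. EC50 for 50% protection from cytopathicity obtained by linear regression versus untreated controls; mean of three determinations.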

[10] = tested on: Mammalian orthoreovirus 1; assay: Antiviral activity against Reovirus 1 infected in golden hamster BHK21 cells assessed as protection against virus-induced cytopathic effect after 3 to 4 days by MTT assay; type: functional, organism-based; conditions: Mammalian orthoreovirus 1, BHK-21; in short: as §2
[11] = Cytotoxicity against African green monkey Vero 76 cells assessed as decrease in cell viability after 48 to 96 hrs by MTT assay; type: cell-based; conditions: chlorocebus sabaeus
In short: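 Vero 76 cells seeded at 5×10^5 cells/mL in D-MEM with 10% FBS and incubated with serial compound dilutions at 37 °C, 5% CO2. Viability read by MTT after 48–96 h. CC50 by linear regression versus untreated controls.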

[12] = Antiviral activity against Human enterovirus B Faulkner ATCC VR 185 infected in African green monkey Vero 76 cells assessed as protection against virus-induced cytopathic effect after 3 days by crystal violet staining-based plaque reduction assay; type: functional, cell-based; conditions: Faulkner ATCC VR 185, Vero 76, 72 h
[13] = tested on: Enterovirus C; assay: Antiviral activity against Enterovirus C Sabin […] infected in African green monkey Vero 76 cells assessed as protection against virus-induced cytopathic effect after 2 days by crystal violet staining-based plaque reduction assay; type: functional, organism-based; conditions: Vero 76, 48 h
[14] = tested on: Vaccinia virus; assay: Antiviral activity against Vaccinia virus Lister ATCC VR 1549 infected in African green monkey Vero 76 cells assessed as protection against virus-induced cytopathic effect after 3 days by crystal violet staining-based plaque reduction assay; type: functional, organism-based; conditions: Orthopoxvirus vaccinia, ATCC VR 1549, Vero 76, 72 h
[15] = tested on: Human alphaherpesvirus 1; assay: Antiviral activity against Human herpesvirus 1 KOS ATCC VR 1493 infected in African green monkey Vero 76 cells assessed as protection against virus-induced cytopathic effect after 3 days by crystal violet staining-based plaque reduction assay; type: functional, organism-based; conditions: Human alphaherpesvirus 1, KOS, Vero 76, 72 h
[16] = tested on: Vesicular stomatitis Indiana virus; assay: Antiviral activity against Vesicular stomatitis virus Indiana ATCC VR 158 infected in African green monkey Vero 76 cells assessed as protection against virus-induced cytopathic effect after 2 days by crystal violet staining-based plaque reduction assay; type: functional, organism-based; conditions: ATCC VR 158, Vero 76, 48 h
[17] = tested on: Human orthopneumovirus; assay: Antiviral activity against Human respiratory syncytial virus A2 ATCC VR 1540 infected in African green monkey Vero 76 cells assessed as protection against virus-induced cytopathic effect after 5 days by crystal violet staining-based plaque reduction assay; type: functional, organism-based; conditions: ATCC VR 1540, Vero 76, 120 h
[18] = tested on: Yellow fever virus; assay: Potency index, ratio of azauridine EC50 to compound EC50 for Yellow fever virus 17D vaccine (Stamaril Pasteur J07B01); type: functional

Row | SMILES | CC50 at 72 h [1] | EC50 [2] | selectivity ratio [3] | EC50 [4] | EC50 [5] | CC50 at 72 h [6] | EC50 [7] | CC50 at 96 h [8] | EC50 [9] | EC50 [10] | CC50 [11] | EC50 [12] | EC50 [13] | EC50 [14] | EC50 [15] | EC50 [16] | EC50 [17] | Ratio EC50 [18]
1 | NS(=O)(=O)c1ccc(N2N=C(c3ccccc3)CC2c2ccc(F)cc2)cc1 (centres undefined) | 12 to 13 µM | 2600 nM | 5 | > 13 µM | > 13 µM | 18 µM | > 18 µM | 45 µM | > 45 µM | > 12 µM | 23 µM | > 23 µM | > 23 µM | > 23 µM | > 23 µM | > 23 µM | > 23 µM | 10
2 | Cc1ccccc1C1CC(c2ccccc2)=NN1c1ccc(S(N)(=O)=O)cc1 (centres undefined) | 14 µM | 2200 nM | 6.4 | > 14 µM | > 14 µM | 18 µM | > 18 µM | 43 µM | > 43 µM | > 14 µM | 24 µM | > 24 µM | > 24 µM | > 24 µM | > 24 µM | > 24 µM | > 24 µM | 10
3 | NS(=O)(=O)c1ccc(N2N=C(c3ccc(OCc4ccccc4)cc3)CC2c2ccc(F)cc2)cc1 (centres undefined) | 60 to 69 µM | 1900 nM | 31.6 | > 60 µM | > 60 µM | > 100 µM | > 100 µM | > 100 µM | > 100 µM | > 69 µM | 90 µM | > 90 µM | > 90 µM | > 90 µM | > 90 µM | > 90 µM | > 90 µM | 10
4 | NS(=O)(=O)c1ccc(N2N=C(c3ccccc3)CC2c2cccc(F)c2)cc1 (centres undefined) | 15 µM | ≥ 15000 nM |  |  |  | 20 µM | > 20 µM | 44 µM | 13 µM | > 15 µM | 24 µM | > 24 µM | > 24 µM | > 24 µM | > 24 µM | > 24 µM | > 24 µM | 10
5 | NS(=O)(=O)c1ccc(N2N=C(c3ccccc3)CC2c2ccc(Cl)cc2)cc1 (centres undefined) | 32 µM | > 32000 nM |  |  |  | 11 µM | > 11 µM | 36 µM | > 36 µM | > 32 µM | 21 µM | > 21 µM | > 21 µM | > 21 µM | > 21 µM | > 21 µM | > 21 µM | 10
6 | C[C@@]1(O)[C@H](O)[C@@H](CO)O[C@H]1n1cnc2c(=O)[nH]c(N)nc21 [2'-B-METHYL-GUANOSINE] |  |  |  | 1.7 µM | 0.8 µM |  |  |  |  |  |  |  |  |  |  |  |  | 
7 | COc1c(C)c2c(c(O)c1C/C=C(\C)CCC(=O)O)C(=O)OC2 [MYCOPHENOLIC ACID] |  |  |  |  |  |  |  |  |  |  | 9 µM |  |  |  |  |  |  | 
8 | Nc1nc2c(ncn2COCCO)c(=O)[nH]1 [ACYCLOVIR] |  |  |  |  |  |  |  |  |  |  | > 100 µM |  |  |  | 1.8 µM |  |  | 
